Assay results from different studies.
Each line is one published result; the experiments were not run side by side. pIC50, pKd, pKi: −log10 of the molar value.
1-deoxy-D-xylulose 5-phosphate reductoisomerase: 1-deoxy-D-xylulose 5-phosphate reductoisomerase (Mycobacterium tuberculosis, UniProt P9WNS1)
ENAH: Protein enabled homolog (ENAH, UniProt Q8N8S7)
DPP4: Dipeptidyl peptidase 4 (DPP4, Homo sapiens, UniProt P27487)
pknB: Serine/threonine-protein kinase PknB (pknB, Mycobacterium tuberculosis, UniProt P9WI81)

| Compound | target | read-out | mode | method | pH | measurement | value |
| --- | --- | --- | --- | --- | --- | --- | --- |
| CC(=O)N(O)CCC(c1ccc(-c2cccnc2)cc1)P(=O)(O)O (stereo not shown) | 1-deoxy-D-xylulose 5-phosphate reductoisomerase | enzyme activity | inhibitor | absorbance | pH 7.5 | pIC50 | 6.10 |
| CC(=O)N[C@@H](Cc1ccccc1Cl)C(=O)N1CCC[C@H]1C(=O)N1CCC[C@H]1C(=O)N1CCC[C@H]1C(=O)N1CCC[C@H]1C(=O)N[C@H](C(=O)N[C@@H](CCC(=O)O)C(=O)N[C@@H](CC(=O)O)C(=O)N[C@@H](CCC(=O)O)C(=O)N[C@@H](C)C(N)=O)[C@@H](C)O | ENAH | binding | – | fluorescence | – | pKd | 5.46 |
| CC(C)C[C@H](NC(=O)[C@@H]1CCCN1C(=O)[C@@H](NC(=O)[C@@H]1CCCN1C(=O)[C@@H](N)C(C)C)C(C)C)C(=O)O | DPP4 | enzyme activity | inhibitor | absorbance | pH 8 | pIC50 | 3.89 |
| CC(C)(C)OC(=O)N1CCN(c2ccc(Nc3nccc(-c4ccccc4)n3)cc2C(F)(F)F)CC1 | pknB | cell-free assay | inhibitor | – | – | pKi | < 5.23 |
| CC(C)[C@H](N)C(=O)N1CCC[C@H]1C(=O)N[C@H](C(=O)N1CCC[C@H]1C(=O)N[C@@H](CO)C(=O)O)C(C)C | DPP4 | enzyme activity | inhibitor | absorbance | pH 8 | pIC50 | 4.03 |
| CC(=O)N(O)CCC(c1ccc2c(c1)OCO2)P(=O)(O)O (stereo not shown) | 1-deoxy-D-xylulose 5-phosphate reductoisomerase | enzyme activity | inhibitor | absorbance | pH 7.5 | pIC50 | 5.82 |
| COc1cccc(-c2ccnc(Nc3ccc(N4CCN(C(=O)OC(C)(C)C)CC4)c(C(F)(F)F)c3)n2)c1 | pknB | cell-free assay | inhibitor | – | – | pKi | < 5.23 |
| CC(=O)N(O)CCC(c1cc2ccccc2o1)P(=O)(O)O (stereo not shown) | 1-deoxy-D-xylulose 5-phosphate reductoisomerase | enzyme activity | inhibitor | absorbance | pH 7.5 | pIC50 | 5.02 |
| CC(C)[C@H](N)C(=O)N1CCC[C@H]1C(=O)N[C@H](C(=O)N1CCC[C@H]1C(=O)N[C@@H](CCCCN)C(=O)O)C(C)C | DPP4 | enzyme activity | inhibitor | absorbance | pH 8 | pIC50 | 3.98 |
| CC(=O)N[C@@H](CO)C(=O)N[C@@H](Cc1ccccc1)C(=O)N[C@@H](CCC(=O)O)C(=O)N[C@@H](Cc1ccccc1)C(=O)N1CCC[C@H]1C(=O)N1CCC[C@H]1C(=O)N1CCC[C@H]1C(=O)N1CCC[C@H]1C(=O)N[C@H](C(=O)N[C@@H](CCC(=O)O)C(=O)N[C@@H](CC(=O)O)C(=O)N[C@@H](CCC(=O)O)C(=O)N[C@@H](CC(C)C)C(N)=O)[C@@H](C)O | ENAH | binding | – | fluorescence | – | pKd | 4.89 |
